The structures appear in SMILES notation. Converted amounts (≈) assume the structure as drawn. The source made the active and inactive calls. The calls are words filed in the database; no cut-off is given here.

Common to all, as to format: functional
The test system of one assay is P388. As to the kind of experiment: Cytotoxicity against mouse P388 cells by MTT assay. In short, it runs like this: (§1)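 Colorimetric read-out using a modified MTT [3-(4,5-dimethylthiazol-2-yl)-2,5-diphenyltetrazolium bromide] method, following previously described procedures.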
In general terms: Tetrazolium assays rely on reduction of a dye to a coloured formazan, in cell work by metabolically active cells.

Another assay has as its system A549. The experiment in a line: Cytotoxicity against human A549 cells by MTT assay. In short, it runs like this:
as §1

The next assay concerns HT-29. As to the kind of experiment: Cytotoxicity against human HT-29 cells by MTT assay. Summed up: as §1
Setting [1] is: read-out: ED50 (the source's name).

As for `CCCC(=O)O[C@@H]1/C(C)=C\[C@@H]2OC(=O)[C@@]3(C)O[C@]23[C@@H](OC(C)=O)[C@H]2[C@@H](C)[C@@H](OC(C)=O)C[C@H](OC(C)=O)[C@]2(C)[C@@H](OC(C)=O)[C@H]1O`, the result with P388, in the assay on A549 and with HT-29 was inactive.
As for `CCCC(=O)O[C@@H]1/C(C)=C\[C@@H]2OC(=O)[C@@]3(C)O[C@]23[C@@H](OC(C)=O)[C@H]2[C@@H](C)[C@@H](O)C[C@H](OC(C)=O)[C@]2(C)[C@@H](O)[C@H]1OC(C)=O`, the result in the assay with P388, in the assay on A549 and in the assay with HT-29 was inactive.
With `CCCC(=O)O[C@@H]1/C(C)=C\[C@@H]2OC(=O)[C@@]3(C)O[C@]23[C@@H](OC(C)=O)[C@H]2[C@@H](C)[C@@H](O)C[C@H](OC(C)=O)[C@]2(C)[C@@H](OC(C)=O)[C@H]1O` [BRIAEXCAVATOLIDE P], the EC50 in the assay on P388 (setting [1]) was found to be 0.9 µg/mL (≈ 1.47 µM); in the assay with A549 (setting [1]), 4.8 µg/mL (≈ 7.86 µM); with HT-29 (setting [1]), 3.1 µg/mL (≈ 5.08 µM).
Regarding `CCCCCCCC(=O)O[C@H]1C[C@H](OC(C)=O)[C@@]2(C)[C@H]([C@H]1C)[C@H](OC(C)=O)[C@]13O[C@]1(C)C(=O)O[C@H]3/C=C(/C)C[C@H](OC(=O)CCC)[C@@H]2OC(C)=O`, the outcome in the assay on P388, in the assay on A549 and with HT-29 was inactive.

The values are drawn from ChEMBL document CHEMBL1156371, “New polyoxygenated briarane diterpenoids, briaexcavatolides O-R, from the gorgonian Briareum excavatum” (2001).
